Results published in ChEMBL document CHEMBL1140409, “Discovery of potent, nonsystemic apical sodium-codependent bile acid transporter inhibitors (Part 2)” (J Med Chem, 2005).

System: not listed separately
Test: Amount (dissolved in aqueous Tween-80) in bile of rat was determined by fecal bile acid content for 45 min in a 37 degree C
Type: ADME, tissue-based, Feces
Set-up: concentration or dose not given beside the values
Settings: in vivo, 0.75 h
Outline: (§1)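 Male Wistar rats (275–300 g) were gavaged once each morning for 4 days at 5, 0.2 or 0.04 mpk in aqueous 0.2% (v/v) Tween-80 (2 mL/kg). Feces from the final 48 h were homogenized in twice their weight of water. Homogenate was diluted in butanol/water (2:0.6), extracted 45 min at 37 °C, centrifuged, and bile acids (μmol/day) measured enzymatically. Scores compared against a reference analogue at 0.04 mg/kg.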

Activity [%]	Structure (SMILES)
0.24	CCCCC1(CCCC)CS(=O)(=O)c2ccc(N(C)C)cc2[C@@H](c2ccc(OCCCCCN(CC(=O)O)CC(=O)O)cc2)[C@H]1O
0.12	CCCCC1(CCCC)CS(=O)(=O)c2ccc(N(C)C)cc2[C@@H](c2ccc(OCCCC[N+]34CCN(CC3)CC4)cc2)[C@H]1O
7.14	CCCCC1(CCCC)CS(=O)(=O)c2ccc(N(C)C)cc2[C@@H](c2ccc(OCC(=O)NCC(=O)O)cc2)[C@H]1O
0.11	CCCCC1(CCCC)CS(=O)(=O)c2ccc(N(C)C)cc2[C@@H](c2ccc(OCc3ccc(C[N+]45CCN(CC4)CC5)cc3)cc2)[C@H]1O [MARALIXIBAT]
0.21	CCCCC1(CCCC)CS(=O)(=O)c2ccc(N(C)C)cc2[C@@H](c2ccc(OCCC[N+]34CCN(CC3)CC4)cc2)[C@H]1O
0.03	CCCCC1(CCCC)CS(=O)(=O)c2ccc(N(C)C)cc2[C@@H](c2ccc(OCc3cc[n+](C)cc3)cc2)[C@H]1O
0.12	CCCCC1(CCCC)CS(=O)(=O)c2ccc(N(C)C)cc2[C@@H](c2ccc(OCc3ccc(CN(CC(=O)O)CC(=O)O)cc3)cc2)[C@H]1O

System: not listed separately
Test: Efficacy to increase fecal bile acid excretion; + is more efficacious
Type: ADME, tissue-based, Feces
Settings: rat
Outline: as §1

Efficacy	Structure (SMILES)
More efficacious than analogue 2	CCCCC1(CCCC)CS(=O)(=O)c2ccc(N(C)C)cc2[C@@H](c2ccc(OCCCCCN(CC(=O)O)CC(=O)O)cc2)[C@H]1O
More efficacious than analogue 2	CCCCC1(CCCC)CS(=O)(=O)c2ccc(N(C)C)cc2[C@@H](c2ccc(OCCCC[N+]34CCN(CC3)CC4)cc2)[C@H]1O
More efficacious than analogue 2	CCCCC1(CCCC)CS(=O)(=O)c2ccc(N(C)C)cc2[C@@H](c2ccc(OCC(=O)NCC(=O)O)cc2)[C@H]1O
More efficacious than analogue 2	CCCCC1(CCCC)CS(=O)(=O)c2ccc(N(C)C)cc2[C@@H](c2ccc(OCc3ccc(C[N+]45CCN(CC4)CC5)cc3)cc2)[C@H]1O [MARALIXIBAT]
More efficacious than analogue 2	CCCCC1(CCCC)CS(=O)(=O)c2ccc(N(C)C)cc2[C@@H](c2ccc(OCCC[N+]34CCN(CC3)CC4)cc2)[C@H]1O
More efficacious than analogue 2	CCCCC1(CCCC)CS(=O)(=O)c2ccc(N(C)C)cc2[C@@H](c2ccc(OCc3cc[n+](C)cc3)cc2)[C@H]1O

Biological target: T1, Ileal sodium/bile acid cotransporter (Homo sapiens, UniProt Q12908)
T1 sequence (Q12908 whole entry): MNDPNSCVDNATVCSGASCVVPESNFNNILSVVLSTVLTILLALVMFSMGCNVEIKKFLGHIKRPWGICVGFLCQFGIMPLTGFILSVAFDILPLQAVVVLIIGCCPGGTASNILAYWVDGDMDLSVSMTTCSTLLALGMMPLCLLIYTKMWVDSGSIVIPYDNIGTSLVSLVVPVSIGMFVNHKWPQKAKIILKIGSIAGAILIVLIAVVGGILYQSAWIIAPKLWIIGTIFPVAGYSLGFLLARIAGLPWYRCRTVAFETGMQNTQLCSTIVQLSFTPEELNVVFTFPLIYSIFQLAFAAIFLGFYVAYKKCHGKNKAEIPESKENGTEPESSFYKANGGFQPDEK
Test: In vitro inhibition of ASBT mediated uptake of [14C]taurocholate (5 uM) in baby hamster cells expressing human IBAT
Type: cell-based
Settings: not given

IC50 [nM]	Structure (SMILES)
52	CCCCC1(CCCC)CS(=O)(=O)c2ccc(N(C)C)cc2[C@@H](c2cccc(Nc3ccncc3)c2)[C@H]1O
7.3	CCCCC1(CCCC)CS(=O)(=O)c2ccc(N(C)C)cc2[C@@H](c2cccc(O)c2)[C@H]1O (racemic)
30	CCCCC1(CCCC)CS(=O)(=O)c2ccc(N(C)C)cc2[C@@H](c2cccs2)[C@H]1O (racemic)
4	CCCCC1(CCCC)CS(=O)(=O)c2ccc(N(C)C)cc2[C@@H](c2ccc(OCCOCCOCC[N+]34CCN(CC3)CC4)cc2)[C@H]1O
4.5	CCCCC1(CCCC)CS(=O)(=O)c2ccc(N(C)C)cc2[C@@H](c2cccc(CO)c2)[C@H]1O (racemic)
5500	CCCCC1(CCCC)CS(=O)(=O)c2ccc(N(C)C)cc2[C@@H](c2ccc(C[N+](CC)(CC)CC)cc2)[C@H]1O (racemic)
260	CCCCC1(CCCC)CS(=O)(=O)c2ccc(N(C)C)cc2[C@@H](c2ccc(OCC[N+](C)(C)C)cc2)[C@H]1O
2.3	CCCCC1(CCCC)CS(=O)(=O)c2ccc(N(C)C)cc2[C@@H](c2ccc(OCCCCCN(CC(=O)O)CC(=O)O)cc2)[C@H]1O
67	CCCCC1(CCCC)CS(=O)(=O)c2ccc(N(C)C)cc2[C@@H](c2cccc(C[N+](C)(C)C)c2)[C@H]1O
930	CCCCC1(CCCC)CS(=O)(=O)c2ccc(N(C)C)cc2[C@@H](c2ccc(CN(CC)CC)cc2)[C@H]1O (racemic)
620	CCCCC1(CCCC)CS(=O)(=O)c2ccc(N(C)C)cc2[C@@H](c2cccc3ccccc23)[C@H]1O (racemic)
6	CCCCC1(CCCC)CS(=O)(=O)c2ccc(N(C)C)cc2[C@@H](c2ccc(OCc3cc[n+](CC)cc3)cc2)[C@H]1O
22	CCCCC1(CCCC)CS(=O)(=O)c2ccc(N(C)C)cc2[C@@H](c2ccc(F)c(F)c2)[C@H]1O (racemic)
7.5	CCCCC1(CCCC)CS(=O)(=O)c2ccc(N(C)C)cc2[C@@H](c2cccc(C[n+]3ccccc3)c2)[C@H]1O (racemic)
4	CCCCC1(CCCC)CS(=O)(=O)c2ccc(N(C)C)cc2[C@@H](c2ccc(OCCOCCOCC[N+](C)(C)C)cc2)[C@H]1O
3.6	CCCCC1(CCCC)CS(=O)(=O)c2ccc(N(C)C)cc2[C@@H](c2ccc(OC)c(F)c2)[C@H]1O (racemic)
41	CCCCC1(CCCC)CS(=O)(=O)c2ccc(N(C)C)cc2[C@@H](c2ccc(C(=O)OC)cc2)[C@H]1O (racemic)
8.5	CCCCC1(CCCC)CS(=O)(=O)c2ccc(N(C)C)cc2[C@@H](c2ccc(OCCOCC[N+]34CCN(CC3)CC4)cc2)[C@H]1O
5	CCCCC1(CCCC)CS(=O)(=O)c2ccc(N(C)C)cc2[C@@H](c2ccccn2)[C@H]1O (racemic)

IC50 [nM]	Structure (SMILES)
28	CCCCC1(CCCC)CS(=O)(=O)c2ccc(N(C)C)cc2[C@@H](c2ccc(OCc3ccncc3)cc2)[C@H]1O
9	CCCCC1(CCCC)CS(=O)(=O)c2ccc(N(C)C)cc2[C@@H](c2ccc(OCCOCCOCCN(CCO)CCO)cc2)[C@H]1O
0.5	CCCCC1(CCCC)CS(=O)(=O)c2ccc(N(C)C)cc2[C@@H](c2ccc(OCCCCC[N+]34CCN(CC3)CC4)cc2)[C@H]1O
3.7	CCCCC1(CCCC)CS(=O)(=O)c2ccc(N(C)C)cc2[C@@H](c2cccc(CS(=O)(=O)O)c2)[C@H]1O (racemic)
42	CCCCC1(CCCC)CS(=O)(=O)c2ccc(N(C)C)cc2[C@@H](c2ccc(SC)cc2)[C@H]1O (racemic)
11	CCCCC1(CCCC)CS(=O)(=O)c2ccc(N(C)C)cc2[C@@H](c2ccc(CO)cc2)[C@H]1O (racemic)
17	CCCCC1(CCCC)CS(=O)(=O)c2ccc(N(C)C)cc2[C@@H](c2ccc3cc(O)ccc3c2)[C@H]1O (racemic)
3	CCCCC1(CCCC)CS(=O)(=O)c2ccc(N(C)C)cc2[C@@H](c2ccc(OCCOCCOCCN3CCCN(C)CCN(C)CCCN(C)CC3)c(F)c2)[C@H]1O
7	CCCCC1(CCCC)CS(=O)(=O)c2ccc(N(C)C)cc2[C@@H](c2cccc(OCC[N+](CC)(CC)CC)c2)[C@H]1O
75	CCCCC1(CCCC)CS(=O)(=O)c2ccc(N(C)C)cc2[C@@H](c2ccc3cc(OC)ccc3c2)[C@H]1O (racemic)
320	CCCCC1(CCCC)CS(=O)(=O)c2ccc(N(C)C)cc2[C@@H](c2ccc(C(=O)O)cc2)[C@H]1O (racemic)
2	CCCCC1(CCCC)CS(=O)(=O)c2ccc(N(C)C)cc2[C@@H](c2cccc(Nc3cc[n+](C)cc3)c2)[C@H]1O
7.5	CCCCC1(CCCC)CS(=O)(=O)c2ccc(N(C)C)cc2[C@@H](c2cccnc2)[C@H]1O (racemic)
2.2	CCCCC1(CCCC)CS(=O)(=O)c2ccc(N(C)C)cc2[C@@H](c2ccc(O)cc2)[C@H]1O (racemic)
8	CCCCC1(CCCC)CS(=O)(=O)c2ccc(N(C)C)cc2[C@@H](c2ccncc2)[C@H]1O (racemic)
0.76	CCCCC1(CCCC)CS(=O)(=O)c2ccc(N(C)C)cc2[C@@H](c2cccc(NC(=O)CCCC[N+](CC)(CC)CC)c2)[C@H]1O
0.3	CCCCC1(CCCC)CS(=O)(=O)c2ccc(N(C)C)cc2[C@@H](c2cccc(NCC(=O)NCC(=O)O)c2)[C@H]1O
20	CCCCC1(CCCC)CS(=O)(=O)c2ccc(N(C)C)cc2[C@@H](c2ccc(OC)c(OC)c2)[C@H]1O (racemic)
2	CCCCC1(CCCC)CS(=O)(=O)c2ccc(N(C)C)cc2[C@@H](c2ccc(OCCCCC[N+](CC)(CC)CC)cc2)[C@H]1O

IC50 [nM]	Structure (SMILES)
1000	CCCCC1(CCCC)CS(=O)(=O)c2ccc(N(C)C)cc2[C@@H](c2ccc(C(C)(C)C)cc2)[C@H]1O (racemic)
340	CCCCC1(CCCC)CS(=O)(=O)c2ccc(N(C)C)cc2[C@@H](c2ccc(OCCN(C)C)cc2)[C@H]1O
11	CCCCC1(CCCC)CS(=O)(=O)c2ccc(N(C)C)cc2[C@@H](c2cccc(OC)c2)[C@H]1O (racemic)
6.8	CCCCC1(CCCC)CS(=O)(=O)c2ccc(N(C)C)cc2[C@@H](c2ccc(OC)cc2)[C@H]1O (racemic)
0.75	CCCCC1(CCCC)CS(=O)(=O)c2ccc(N(C)C)cc2[C@@H](c2ccc(OCc3cc[n+](C)cc3)cc2)[C@H]1O
5.7	CCCCC1(CCCC)CS(=O)(=O)c2ccc(N(C)C)cc2[C@@H](c2ccc(OCCOCC[N+](CC)(CC)CC)cc2)[C@H]1O
2	CCCCC1(CCCC)CS(=O)(=O)c2ccc(N(C)C)cc2[C@@H](c2cccc(N)c2)[C@H]1O (racemic)
5	CCCCC1(CCCC)CS(=O)(=O)c2ccc(N(C)C)cc2[C@@H](c2ccsc2)[C@H]1O (racemic)
2	CCCCC1(CCCC)CS(=O)(=O)c2ccc(N(C)C)cc2[C@@H](c2cccc(OCCCCC[N+](CC)(CC)CC)c2)[C@H]1O
45	CCCCC1(CCCC)CS(=O)(=O)c2ccc(N(C)C)cc2[C@@H](c2cccc(OCCN(CC)CC)c2)[C@H]1O
47	CCCCC1(CCCC)CS(=O)(=O)c2ccc(N(C)C)cc2[C@@H](c2cccc(CN(C)C)c2)[C@H]1O (racemic)
7	CCCCC1(CCCC)CS(=O)(=O)c2ccc(N(C)C)cc2[C@@H](c2cccc(C(=O)OC)c2)[C@H]1O (racemic)
16	CCCCC1(CCCC)CS(=O)(=O)c2ccc(N(C)C)cc2[C@@H](c2ccc(OCCCCCN(CC)CC)cc2)[C@H]1O
8800	CCCCC1(CCCC)CS(=O)(=O)c2ccc(N(C)C)cc2[C@@H](c2ccc(C[N+](C)(C)C)cc2)[C@H]1O (racemic)
220	CCCCC1(CCCC)CS(=O)(=O)c2ccc(N(C)C)cc2[C@@H](c2ccc[n+](C)c2)[C@H]1O (racemic)
9.5	CCCCC1(CCCC)CS(=O)(=O)c2ccc(N(C)C)cc2[C@@H](c2ccc(O)c(O)c2)[C@H]1O (racemic)
850	CCCCC1(CCCC)CS(=O)(=O)c2ccc(N(C)C)cc2[C@@H](c2ccc(C[n+]3ccccc3)cc2)[C@H]1O (racemic)
30	CCCCC1(CCCC)CS(=O)(=O)c2ccc(N(C)C)cc2[C@@H](c2ccc(OCCOCCOCCN(CC)CC)cc2)[C@H]1O
